Assay results taken from ChEMBL document CHEMBL1128222, “Novel inhibitors for multidrug resistance: 1,3,5-triazacycloheptanes” (J Med Chem, 1995).

What was measured:
[1] = test system: P388/S; assay: Evaluation of inhibitory activity and cisplatin against drug sensitive P388 cells (P388/S) cells; format: functional, cell-based, Mus musculus; details: p388/s
Procedure, shortened: (§1)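 P388/S or P388/ADR cells at 10^5 cells/mL in RPMI-1640/10% FCS medium. They receive graded adriamycin, mitomycin C or cisplatin, alone or together with 2.5 μM modulator, for 48 h (DMSO final 0.25%). Growth is read by MTT and the antitumor-drug IC50 is reported.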

[2] = test system: P388/ADR; assay: Evaluation of inhibitory activity and cisplatin against multidrug resistant P388 cells (P388/ADR) cells; format: functional, cell-based, Mus musculus; procedure, shortened: as §1

- IC50 [1]: 72 nM
- IC50 [2]: 51 nM
Substance: 1,5-Bis-(4-chloro-benzyl)-4-methylsulfanyl-1,5,6,7-tetrahydro-[1,3,5]triazepin-2-one; compound with cisplatin
